MrgX1 allo act: human MrgX1 positive allosteric modulation, primary screen. B-score at 10 µM. AID 588675. 0.63% of 310,000 active. MrgX1-HEK293, Fluo-4 calcium flux, FDSS; active compounds read high;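 active = plate-corrected calcium response at least 3 library SD above typical, normal starting fluorescence, not activating the receptor alone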;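 note: compound read alongside a low EC10 to EC30 dose of BAM8-22 agonist; peak minus trough fluorescence over baseline measured at the second addition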
Target sequence (Q96LB2 whole entry, looked up): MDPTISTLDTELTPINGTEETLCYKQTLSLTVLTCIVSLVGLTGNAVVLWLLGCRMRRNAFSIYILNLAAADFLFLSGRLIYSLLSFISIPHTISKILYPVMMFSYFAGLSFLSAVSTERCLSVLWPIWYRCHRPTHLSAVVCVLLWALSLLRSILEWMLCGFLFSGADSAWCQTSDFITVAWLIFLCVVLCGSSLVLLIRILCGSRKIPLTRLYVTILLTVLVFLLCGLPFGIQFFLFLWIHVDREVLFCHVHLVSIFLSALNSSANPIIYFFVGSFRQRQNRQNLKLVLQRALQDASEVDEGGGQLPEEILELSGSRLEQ
RGS4 inh: human RGS4 inhibition; P49798; HEK293 M3R/RGS4 inducible, Fluo-4 calcium flux; active compounds read high; triggered by carbachol at its EC20; B-score at 10 µM; 0.45% of 310,000 active; AID 463165;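 active = B-score, a plate-corrected calcium signal, over three deviations above library mean, with baseline fluorescence within five deviations of library mean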;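 note: RGS4 expression induced by doxycycline in cells with stable M3 receptor; B-score is computed from the integrated fluorescence ratio over baseline after carbachol; higher B-score means a larger calcium signal and so more RGS4 inhibition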
Target sequence (P49798 whole entry, looked up): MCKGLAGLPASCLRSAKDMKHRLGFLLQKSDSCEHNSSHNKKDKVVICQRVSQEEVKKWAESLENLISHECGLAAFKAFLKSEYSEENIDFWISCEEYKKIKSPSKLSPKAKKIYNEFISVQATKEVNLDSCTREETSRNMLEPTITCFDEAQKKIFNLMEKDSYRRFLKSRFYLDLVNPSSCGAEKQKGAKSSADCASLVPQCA
MrgX1 antag: human MrgX1 receptor antagonism, primary screen | Q96LB2 | MRGX1-HEK293 calcium flux, Fluo-4, BAM8-22 antagonism; active compounds read low | B-score at 10 µM | 1.3% of 310,000 active;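 active = calcium-response B-score plate-corrected more than 3 library SD below zero, starting fluorescence within 5 deviations, no agonist response on first addition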;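 note: peak minus trough fluorescence over baseline after final BAM8-22 challenge near maximal dose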
MrgX1 ag: agonists of human MrgX1 receptor; B-score at 10 µM; Q96LB2; AID 588627; MrgX1-HEK293 cells, Fluo-4 calcium fluorescence, agonist mode; active compounds read high; 0.44% of 310,000 active;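 active = calcium response B-score plate-corrected fluorescence ratio at least 3 library SD, with starting fluorescence B-score inside 5 SD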
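Assay system: MrgX1-expressing HEK293 cells / Amount: fifteen thousand cells per well / Doses: test compound in the initial addition of three / Timing: cells plated overnight, dye loaded 0.5 h 37 °C, 0.5 h room temperature / Technique: kinetic calcium dye fluorescence, Fluo-4 NW / Control set: positive and negative controls per plate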
RGS4 act: potentiators or activators of RGS4 | HEK293 M3R/inducible RGS4, carbachol calcium flux Fluo4; active compounds read low | B-score at 10 µM | 0.92% of 310,000 active | AID 463111;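 active = B-score of the integrated calcium signal more than 4 SD below the library mean, with starting fluorescence not abnormally high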;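 note: negative B-score means reduced calcium response which marks RGS4 activation or potentiation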
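Detection: kinetic calcium fluorescence imaging with Fluo4-AM dye, 2 µM / Material: HEK293 cells with stable M3R and inducible RGS4 / Schedule: recording 10 s baseline at 1 Hz, 100 s post-agonist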
MrgX1 antag conf: confirmation of human MrgX1 receptor antagonists; 19% of 2,300 active; shares compounds with MrgX1 antag; remaining BAM8-22 calcium response % of control (active compounds read low), % at 10 µM; AID 602420; MrgX1-HEK293, BAM8-22 calcium flux, Fluo-4; active compounds read low;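 active = remaining agonist calcium response no higher than 100% minus 3 SD of agonist-only control wells, with starting fluorescence near control levels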;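 note: agonist BAM8-22 given at a near maximal EC90 to ECmax level; peak minus minimum fluorescence divided by baseline after agonist addition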
HEK293 Ca flux: MrgX1 antagonist counter-screen hit in parental HEK293 cells. Fluo-4 calcium fluorescence, FDSS. shares compounds with MrgX1 antag. fluorescence ratio F(max-min)/F0 at 10 µM. AID 624111. 2% of 4,000 active;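 active = duplicate-averaged calcium fluorescence ratio at least three times the standard deviation of buffer wells, a nonspecific response in parental cells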
HEK293 Ca counter: activity in parental HEK293 cells without MrgX1; shares compounds with MrgX1 antag; parental HEK293 calcium flux, Fluo-4 fluorescence ratio; active compounds read high; fluorescence ratio F(max-min)/F0 at 10 µM; 0.4% of 4,000 active; AID 624114;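 active = calcium fluorescence ratio, averaged over duplicates, at least 3 SD of the buffer-well ratio, meaning a nonspecific response in receptor-free cells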;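 note: untransfected parental HEK293 lacking MrgX1 used as counterscreen for MrgX1 allosteric activators; fluorescence change taken during the second addition on a kinetic imager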
HEK293 Ca cntr2: MrgX1 activator counter-screen hit in parental HEK293 cells; shares compounds with MrgX1 antag; Fluo-4 calcium fluorescence (FDSS); active compounds read high; fluorescence ratio F(max-min)/F0 at 10 µM; 8.7% of 4,000 active;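 active = calcium fluorescence ratio at least three times the spread of buffer wells, meaning a non-specific response in parental cells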
An asterisk follows results filed as active; i = inactive; . = not tested or not shown. The list is not random: actives were taken first. Their share in the collection is about 3.5%.

SMILES	MrgX1 allo act	RGS4 inh	MrgX1 antag	MrgX1 ag	RGS4 act	MrgX1 antag conf	HEK293 Ca flux	HEK293 Ca counter	HEK293 Ca cntr2
CCOc1ccccc1Oc1cn[nH]c1-c1ccc(O)cc1O	i	i	i	i	i	.	.	.	.
CN(C(=O)COc1ccc(S(=O)(=O)N2CCOCC2)cc1[N+](=O)[O-])C1CCS(=O)(=O)C1 (stereo not drawn)	i	i	i	i	i	.	.	.	.
COc1ccc(C)cc1NC(=O)CCN1CC(C)OC(C)C1 (stereo not drawn)	i	i	-5.12*	i	i	i	i	i	i
CC(C)(CN1CCN(Cc2ccccc2)CC1)NS(=O)(=O)c1ccc(Cl)cc1	i	i	i	i	i	.	.	.	.
CCOC(=O)N1CCN(C(=O)C2CCN(Cc3nc(-c4ccccc4C)oc3C)CC2)CC1	i	i	-4.8*	i	i	i	i	i	i
CCn1c(-c2cc(-c3ccc(C)c(C)c3)nc3ccccc23)n[nH]c1=S	i	i	i	i	i	.	.	.	.
Cc1cc(C)n(-c2ccc(C(=O)Oc3ccc4c(c3)OCO4)cc2)n1	i	i	-6.74*	i	i	i	i	i	i
O=C(NCCc1ccccc1)Nc1cccc(Cl)c1	i	i	-7.01*	i	i	i	i	i	i
Cc1[nH]c(=O)nc(SCc2ccc(Cl)c(Cl)c2)c1C#N	i	i	-7.04*	i	i	i	i	i	i
CCOC(=O)c1cc([N+](=O)[O-])sc1NC(=O)c1ccc(S(=O)(=O)N2CC3(C)CC2CC(C)(C)C3)cc1 (stereo not drawn)	i	i	-11.1*	i	-9.09*	i	0.478*	i	i
COc1ccc(OC)c(CCNC(=O)CC2(CC3=NS(=O)(=O)c4ccccc4N3)CCCC2)c1	i	i	i	i	i	.	.	.	.
COCCCNC(=O)C1c2ccccc2Oc2ccccc21	i	i	i	i	i	.	.	.	.
O=c1[nH][nH]c(-c2ccccc2O)c1C(C[N+](=O)[O-])c1cccc(Cl)c1 (stereo not drawn)	i	i	i	i	i	.	.	.	.
O=C(c1ccco1)N1CCN(C(=O)c2ccccc2Oc2ccccc2)CC1	i	i	-4.63*	i	i	79.5%*	i	i	i
CCN1CCN(C(=O)CN(CC)S(=O)(=O)c2ccc(F)cc2)CC1	i	i	i	i	i	.	.	.	.
Clc1ccc(Cn2c(CN3CCCC3)nc3ccccc32)cc1	i	i	i	i	i	.	.	.	.
CC1CCC(C(C)C)C(OC(=O)Cn2c(-c3ccc(Cl)cc3)[n+](C)c3ccccc32)C1 (stereo not drawn)	i	i	-9.93*	i	-8.58*	45.3%*	i	i	i
CCC(C(=O)Nc1ccc([N+](=O)[O-])cn1)c1ccccc1 (stereo not drawn)	i	i	i	i	i	.	.	.	.
COCc1cc(C)n(CC(=O)Nc2ccc(N3CCOCC3)cc2)c(=O)c1C#N	i	i	i	i	i	.	.	.	.
Cc1nnc(SCC(=O)NC(C)c2ccccc2)[nH]c1=O (stereo not drawn)	i	i	i	i	i	.	.	.	.
O=C1CSC(=S)N1	i	i	i	i	i	.	.	.	.
CC(=O)Oc1c(-c2ccc(Br)o2)oc2ccccc2c1=O	i	i	-5.49*	i	i	i	i	i	i
Cn1cc(CNC(=O)C2CCC(=O)N(Cc3ccccc3F)C2)cn1 (stereo not drawn)	i	i	-4.74*	i	i	i	i	i	i
CC(C)(C)c1ccc(C(=O)N2CCC(C(=O)NCc3ccncc3)CC2)cc1	i	i	-5.15*	i	i	i	i	i	i
COC(=O)c1c(-c2cccs2)csc1NC(=O)c1cccnc1	i	i	i	i	i	.	.	.	.
SMILES	MrgX1 allo act	RGS4 inh	MrgX1 antag	MrgX1 ag	RGS4 act	MrgX1 antag conf	HEK293 Ca flux	HEK293 Ca counter	HEK293 Ca cntr2
O=C(NCc1cccnc1)/C(=C/c1ccco1)NC(=O)c1ccccc1	i	i	i	i	i	.	.	.	.
COC(=O)Oc1cncc(C(=O)O)c1	i	i	-5.15*	i	i	i	i	i	i
CC(C)(CC(=O)O)CC(=O)Nc1ccc2c(c1)ncn2CCc1ccccc1	i	i	i	i	i	.	.	.	.
CC1CCCC(NC(=O)c2cccc(S(=O)(=O)N3CCN(c4ccccc4)CC3)c2)C1C (stereo not drawn)	i	i	-9.24*	i	i	i	i	i	i
CN(CCc1ccccn1)C(=O)CC1C(=O)NCCN1Cc1cccc(F)c1 (stereo not drawn)	i	i	i	i	i	.	.	.	.
S=C(NCCNC(=S)Nc1ccccc1Cl)Nc1ccccc1Cl	i	i	-4.74*	i	i	84.6%*	i	i	i
O=C(CSC1=NCCS1)N1CCN(c2ccc(Cl)cc2)CC1	i	i	-6.34*	i	i	i	i	i	i
CCOC(=O)CSC1=C(C#N)C(c2ccccc2Cl)C(C(=O)OC)C(=O)N1 (stereo not drawn)	i	i	-4.78*	i	i	i	i	i	i
O=C(NCc1ccccc1)C(=O)NCC1CCCN1S(=O)(=O)c1cccs1 (stereo not drawn)	i	i	-15.8*	i	i	i	i	i	i
COc1cccc2c(=O)c(C(=O)O)c[nH]c12	i	i	i	i	i	.	.	.	.
COc1cccc(CN(C(=O)c2ccc([N+](=O)[O-])cc2)C2CCS(=O)(=O)C2)c1 (stereo not drawn)	i	i	i	i	i	.	.	.	.
COc1cccc(C(=O)c2c[nH]c(C(=O)NCc3cccs3)c2)c1	i	i	-7.82*	i	i	i	i	i	i
Cn1c(Cl)cnc1C1CC(=O)c2cc(Cl)ccc2O1 (stereo not drawn)	i	i	i	i	i	.	.	.	.
O=C(Nc1cccc(Cl)c1)Nc1cccc(Cl)c1	i	i	i	i	i	.	.	.	.
Cc1ccc(Nc2c3c(nc4ncnn24)CCC3)cc1	i	i	-7.23*	i	i	i	i	i	i
